The values below come from PMC7115568 (European Journal of Medicinal Chemistry, 2014).

For data set [1], the system named is human prostate (PC-3) cancer cell line. Put plainly: In vitro cytotoxic studies. Type of data set: cell-based. Conditions: PC-3 cells; for Cytotoxicity against PC-3 cell line (in words): tested at 0.2, 2.0 and 20 μM; for Cytotoxicity % inhibition: 72 h, MTT. Summed up: (§1)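 PC-3 cells grown in DMEM with 10% FBS and plated in 96-well format. They were exposed to test compound over 20 μM–0.001 μM for 72 h. MTT was then added (stock 5 mg/ml in PBS) for 4 h. Plates were spun, supernatant removed and formazan dissolved in DMSO with 30 min shaking. A550 was read and percentage inhibition calculated.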

Data set [2] in a line: In vitro cytotoxic studies. Conditions: human, PC-3 prostate cancer cells. The class given is cell-based, human. Summed up: as §1
Another data set relates to Tritrichomonas foetus. Nature of the data set: In vitro protozoal parasite susceptibility assay. The conditions noted are these: 24 h; for inhibition at 50 µM: Tritrichomonas foetus, read-out: Average % inhibition at 50 μM (Tritrichomonas foetus); for Average % inhibition at 50 μM (Tritrichomonas foetus): T. foetus strain D1, cells counted with hemacytometer. Type of data set: cell-based. In outline: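 T. foetus strain D1 was screened in TYM Diamond's medium. Test compound was dissolved in DMSO and diluted into the medium. After 24 h exposure, parasites were counted with a hemacytometer.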

“Also recorded” adds a separate entry of the source.

For the compound `O=C1C(=O)N(CC#CCN2CCN(c3ccnc4cc(Cl)ccc34)CC2)c2ccc(F)cc21` [Compound 7b, 1-{4-[4-(7-Chloro-quinolin-4-yl)-piperazin-1-yl]-but-2-ynyl}-5-fluoro-1H-indole-2,3-dione], in data set [1], the “Cytotoxicity against PC-3 cell line (in words)” value (from here on “Cytotoxicity … (in words)”) is listed as “no cytotoxicity”. In data set [2], the cytotoxicity at 72 h, 0.2 µM was 2.1%; the cytotoxicity at 72 h, 2 µM turned out to be 5%; the cytotoxicity at 72 h, 20 µM came to 3%. In addition, the inhibition at 50 µM in the data set on Tritrichomonas foetus turned out to be 100%.

Regarding `CCN(CC)CC#CCN1C(=O)C(=O)c2cc(C)ccc21` [Compound 3p, 1-(4-Diethylamino-but-2-ynyl)-5-methyl-1H-indole-2,3-dione], in data set [2], the cytotoxicity at 72 h, 0.2 µM was 11.5%; the cytotoxicity at 72 h, 2 µM was 10.2%; the cytotoxicity at 72 h, 20 µM turned out to be 11.2%. For the same compound, in the data set on Tritrichomonas foetus, the inhibition at 50 µM amounted to 51.5%.

For “5-Methyl-1-(4-pyrrolidin-1-yl-but-2-ynyl)-1H-indole-2,3-dione [Compound 3m]”, the figures for the Cytotoxicity % inhibition in data set [1] (0.2 μM), in data set [1] (2 μM) and in data set [1] (20 μM) were 6.8%, 10.5% and 2.4%, respectively. For the same compound, in the data set with Tritrichomonas foetus, the “Average % inhibition at 50 μM (Tritrichomonas foetus)” value (“Average % inhibition at 50 μM” below) came out at 31.8%.

For `O=C1C(=O)N(CC#CCN2CCOCC2)c2ccc(Cl)cc21` [Compound 3g, 5-Chloro-1-(4-morpholin-4-yl-but-2-ynyl)-1H-indole-2,3-dione], in data set [2], the cytotoxicity at 72 h, 0.2 µM was 0.8%; the cytotoxicity at 72 h, 2 µM stood at 4.3%; the cytotoxicity at 72 h, 20 µM worked out at 3.4%. Moreover, the inhibition at 50 µM in the data set with Tritrichomonas foetus is 22.7%.

Take `O=C1C(=O)N(CC#CCN2CCN(CC#CCN3C(=O)C(=O)c4ccccc43)CC2)c2ccccc21` [Compound 5a, Bis-{1-(yl-but-2-ynyl)-1H-indole-2,3-dione} piperazine]: the Cytotoxicity % inhibition was 6.5% in data set [1] (0.2 μM), 10.3% in data set [1] (2 μM) and 45.8% in data set [1] (20 μM). The “Cytotoxicity … (in words)” value in data set [1] is reported as “cytotoxic”. The “Average % inhibition at 50 μM” value with Tritrichomonas foetus is 3.0%.

In the case of `O=C1C(=O)N(CC#CCN2CCCC2)c2ccc(Cl)cc21` [Compound 3f, 5-Chloro-1-(4-pyrrolidin-1-yl-but-2-ynyl)-1H-indole-2,3-dione], in data set [2], the cytotoxicity at 72 h, 0.2 µM is 4.6%; the cytotoxicity at 72 h, 2 µM amounted to 4.3%; the cytotoxicity at 72 h, 20 µM was found to be 9.6%. In addition, the inhibition at 50 µM in the data set with Tritrichomonas foetus amounted to 15.2%.

With `O=C1C(=O)N(CC#CCN2CCCCC2)c2ccc(F)cc21` [Compound 3i, 5-Fluoro-1-(4-piperidin-1-yl-but-2-ynyl)-1H-indole-2,3-dione], in data set [2], the cytotoxicity at 72 h, 0.2 µM was -4.7%; the cytotoxicity at 72 h, 2 µM is -6%; the cytotoxicity at 72 h, 20 µM was 5.1%. Further, the inhibition at 50 µM in the data set with Tritrichomonas foetus turned out to be 40.9%.

Consider `O=C1C(=O)N(CC#CCN2CCCC2)c2ccccc21` [Compound 3b, 1-(4-Pyrrolidin-1-yl-but-2-ynyl)-1H-indole-2,3-dione], for which, in data set [2], the cytotoxicity at 72 h, 0.2 µM turned out to be 7%; the cytotoxicity at 72 h, 2 µM was 7%; the cytotoxicity at 72 h, 20 µM was determined as 3%. Further, the inhibition at 50 µM in the data set with Tritrichomonas foetus was found to be 10.6%.

As for `Cc1ccc2c(c1)C(=O)C(=O)N2CC#CCN1CCN(CC#CCN2C(=O)C(=O)c3cc(C)ccc32)CC1` [Compound 5d, Bis-{5-methyl-1-(yl-but-2-ynyl)-1H-indole-2,3-dione} piperazine], the Cytotoxicity % inhibition in data set [1] (0.2 μM) was −1.0%; in data set [1] (2 μM), 6.7%; in data set [1] (20 μM), 7.1%. Further, in the data set with Tritrichomonas foetus, the “Average % inhibition at 50 μM” value worked out at 71.2%.

On to `Cc1ccc2c(c1)C(=O)C(=O)N2CC#CCN1CCN(c2ccnc3cc(Cl)ccc23)CC1` [Compound 7d, 1-{4-[4-(7-Chloro-quinolin-4-yl)-piperazin-1-yl]-but-2-ynyl}-5-methyl-1H-indole-2,3-dione], for which the “Cytotoxicity … (in words)” value in data set [1] is reported as “no cytotoxicity; also recorded: minimal toxicity”. In addition, in data set [2], the cytotoxicity at 72 h, 0.2 µM is 1.3%; the cytotoxicity at 72 h, 2 µM is 8.1%; the cytotoxicity at 72 h, 20 µM was 8.2%. Further, the inhibition at 50 µM with Tritrichomonas foetus was 59.1%.

Turning to `O=C1C(=O)N(CC#CCN2CCN(c3ccnc4cc(Cl)ccc34)CC2)c2ccc([N+](=O)[O-])cc21` [Compound 7e, 1-{4-[4-(7-Chloro-quinolin-4-yl)-piperazin-1-yl]-but-2-ynyl}-5-nitro-1H-indole-2,3-dione], in data set [2], the cytotoxicity at 72 h, 0.2 µM stood at 0.5%; the cytotoxicity at 72 h, 2 µM stood at 3.2%; the cytotoxicity at 72 h, 20 µM came out at 4.8%. In the data set on Tritrichomonas foetus, the inhibition at 50 µM amounted to 60.6%.

`O=C1C(=O)N(CC#CCN2CCN(CC#CCN3C(=O)C(=O)c4cc(Cl)ccc43)CC2)c2ccc(Cl)cc21` [Compound 5b, Bis-{5-chloro-1-(yl-but-2-ynyl)-1H-indole-2,3-dione} piperazine]: the Cytotoxicity % inhibition in data set [1] (0.2 μM) is 24.4%; in data set [1] (2 μM), 28.9%; in data set [1] (20 μM), 24.8%. In the data set with Tritrichomonas foetus, the “Average % inhibition at 50 μM” value turned out to be 7.6%.

As to `O=C1C(=O)N(CC#CCN2CCOCC2)c2ccccc21` [Compound 3c, 1-(4-Morpholin-4-yl-but-2-ynyl)-1H-indole-2,3-dione], in data set [2], the cytotoxicity at 72 h, 0.2 µM was found to be 13.4%; the cytotoxicity at 72 h, 2 µM was 11.6%; the cytotoxicity at 72 h, 20 µM turned out to be 8.7%. Further, the inhibition at 50 µM in the data set with Tritrichomonas foetus turned out to be 9.1%.

For `O=C1C(=O)N(CC#CCN2CCCCC2)c2ccc(Cl)cc21` [Compound 3e, 5-Chloro-1-(4-piperidin-1-yl-but-2-ynyl)-1H-indole-2,3-dione], in data set [2], the cytotoxicity at 72 h, 0.2 µM stood at 11.1%; the cytotoxicity at 72 h, 2 µM turned out to be 10.7%; the cytotoxicity at 72 h, 20 µM amounted to 18.7%. Also, the inhibition at 50 µM in the data set on Tritrichomonas foetus was 3%.

On to `Cc1ccc2c(c1)C(=O)C(=O)N2CC#CCN1CCOCC1` [Compound 3o, 5-Methyl-1-(4-morpholin-4yl-but-2-ynyl)-1H-indole-2,3-dione], for which, in data set [2], the cytotoxicity at 72 h, 0.2 µM was 8%; the cytotoxicity at 72 h, 2 µM was found to be 7.8%; the cytotoxicity at 72 h, 20 µM is 3.5%. Also, the inhibition at 50 µM in the data set on Tritrichomonas foetus was determined as 57.6%.

`CCN(CC)CC#CCN1C(=O)C(=O)c2cc(F)ccc21` [Compound 3l, 1-(4-Diethylamino-but-2-ynyl)-5-fluoro-1H-indole-2,3-dione]: in data set [2], the cytotoxicity at 72 h, 0.2 µM was determined as 11.6%; the cytotoxicity at 72 h, 2 µM amounted to 14.5%; the cytotoxicity at 72 h, 20 µM was 7.9%. Further, the inhibition at 50 µM in the data set with Tritrichomonas foetus worked out at 18.2%.

Consider `O=C1C(=O)N(CC#CCN2CCOCC2)c2ccc(F)cc21` [Compound 3k, 5-Fluoro-1-(4-morpholin-4-yl-but-2-ynyl)-1H-indole-2,3-dione], for which, in data set [2], the cytotoxicity at 72 h, 0.2 µM came out at 3.8%; the cytotoxicity at 72 h, 2 µM came to 0.7%; the cytotoxicity at 72 h, 20 µM was found to be 3.2%. In addition, the inhibition at 50 µM in the data set on Tritrichomonas foetus amounted to 56.1%.

As for `O=C1C(=O)N(CC#CCN2CCN(CC#CCN3C(=O)C(=O)c4cc(F)ccc43)CC2)c2ccc(F)cc21` [Compound 5c, Bis-{5-fluoro-1-(yl-but-2-ynyl)-1H-indole-2,3-dione} piperazine], the Cytotoxicity % inhibition in data set [1] (0.2 μM) is given as −0.6%; in data set [1] (2 μM), −3.6%; in data set [1] (20 μM), 7.4%. Moreover, the “Average % inhibition at 50 μM” value in the data set with Tritrichomonas foetus was found to be 9.1%.

`O=C1C(=O)N(CC#CCN2CCCCC2)c2ccccc21` [Compound 3a, 1-(4-Piperadin-1-yl-but-2-ynyl)-1H-indole-2,3-dione]: the Cytotoxicity % inhibition was 6.0% in data set [1] (0.2 μM), 4.0% in data set [1] (2 μM) and 7.0% in data set [1] (20 μM). The “Average % inhibition at 50 μM” value with Tritrichomonas foetus was 18.2%.

For the compound `CCN(CC)CC#CCN1C(=O)C(=O)c2cc(Cl)ccc21` [Compound 3h, 5-Chloro-1-(4-diethylamino-but-2-ynyl)-1H-indole-2,3-dione], in data set [2], the cytotoxicity at 72 h, 0.2 µM is 4.8%; the cytotoxicity at 72 h, 2 µM came out at 5.6%; the cytotoxicity at 72 h, 20 µM was determined as 6.4%. Moreover, the inhibition at 50 µM with Tritrichomonas foetus was 42.4%.

For `Cc1ccc2c(c1)C(=O)C(=O)N2CC#CCN1CCCC1` [Compound 3n, 5-Methyl-1-(4-pyrrolidin-1-yl-but-2-ynyl)-1H-indole-2,3-dione], in data set [2], the cytotoxicity at 72 h, 0.2 µM came out at 1.9%; the cytotoxicity at 72 h, 2 µM amounted to 4.7%; the cytotoxicity at 72 h, 20 µM stood at 6.1%. In addition, in the data set with Tritrichomonas foetus, the inhibition at 50 µM came out at 65.2%.

For the compound `CCN(CC)CC#CCN1C(=O)C(=O)c2ccccc21` [Compound 3d, 1-(4-Diethylamino-but-2-ynyl)-1H-indole-2,3-dione], in data set [2], the cytotoxicity at 72 h, 0.2 µM turned out to be 8%; the cytotoxicity at 72 h, 2 µM was found to be 4.6%; the cytotoxicity at 72 h, 20 µM was 8%. Also, the inhibition at 50 µM in the data set with Tritrichomonas foetus came out at 22.7%.

`CS(=O)(=O)N1CCN(Cc2cc3nc(-c4cccc5[nH]ncc45)nc(N4CCOCC4)c3s2)CC1` [GDC-0941, reference compound]: in data set [2], the cytotoxicity at 72 h, 0.2 µM is 30.2%; the cytotoxicity at 72 h, 2 µM amounted to 56.8%; the cytotoxicity at 72 h, 20 µM is 72.2%.

Take `O=C1C(=O)N(CC#CCN2CCCC2)c2ccc(F)cc21` [Compound 3j, 5-Fluoro-1-(4-pyrrolidin-1-yl-but-2-ynyl)-1H-indole-2,3-dione]: in data set [2], the cytotoxicity at 72 h, 0.2 µM was 5%; the cytotoxicity at 72 h, 2 µM worked out at 4.3%; the cytotoxicity at 72 h, 20 µM was -2.7%. Besides, the inhibition at 50 µM in the data set with Tritrichomonas foetus came out at 33.3%.

As a reminder, the inhibition is the drop in the measured response relative to a control, in per cent.
